Measured values taken from ChEMBL document CHEMBL1143049, “Preparation, biological activity and endogenous occurrence of N6-benzyladenosines” (Bioorg Med Chem, 2007).

Key:
[1] = system: CCRF-CEM; assay: Antitumor activity against human CEM cells after 72 hrs by Calcein AM assay; type: functional, cell-based
Procedure, shortened: (§1)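 Cells grown in DMEM at 37 °C under 5% CO2. Compounds added after 12 h preincubation in 96-well plates, final 0.5-170 μM, with 0.6% final DMSO, then 72 h exposure. Viable cells stained with Calcein AM for 1 h and read at 485/538 nm. IC50 (concentration lethal to 50% of cells) taken from dose-response curves. Run in quadruplicate.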

[2] = biological target: Histidine kinase 4 (Arabidopsis thaliana) (UniProt Q9C5U0); assay: Activation of Arabidopsis thaliana CRE1/AHK4 cytokinin receptor relative to trans-zeatin; set-up: concentration or dose not given beside the values
Procedure, shortened: (§2)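 E. coli KMI001 carrying pSTV28-AHK3 or pIN-III-AHK4, precultured overnight at 25 °C in M9 + 0.1% casamino acids to OD600 ~1. Diluted 1:600, compound or solvent added, then incubated at 25 °C for 28 h (AHK3) or 17 h (CRE1/AHK4). Supernatant incubated with 4-methylumbelliferyl β-D-galactoside for 1 h at 37 °C and stopped with Na2CO3. Fluorescence read at 365/460 nm. β-galactosidase expressed as nmol 4-MU × OD600⁻¹ × h⁻¹.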

[3] = system: K562; assay: Antitumor activity against human K562 cells after 72 hrs by Calcein AM assay; type: functional, cell-based; conditions: K562, 72 h; procedure, shortened: as §1
[4] = system: Nicotiana tabacum; assay: Cytokinin activity in tobacco assessed as stimulation of callus growth at 1 umol/L relative to 6-Benzylaminopurine; type: functional
Procedure, shortened: (§3)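 Stimulation of tobacco callus growth. Compounds dissolved in DMSO, brought to 10^-3 M in water and diluted into medium (DMSO ≤0.2%). Range 10^-4 to 10^-8 M, five replicates per concentration, at least three independent repeats. Activity at the optimal concentration given relative to BAP's optimal response, taken as 100.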

[5] = biological target: T1, Histidine kinase 3 (Arabidopsis thaliana) (UniProt Q9C5U1); assay: Activation of Arabidopsis thaliana AHK3 cytokinin receptor relative to trans-zeatin; set-up: concentration or dose not given beside the values; procedure, shortened: as §2
T1 sequence (whole entry): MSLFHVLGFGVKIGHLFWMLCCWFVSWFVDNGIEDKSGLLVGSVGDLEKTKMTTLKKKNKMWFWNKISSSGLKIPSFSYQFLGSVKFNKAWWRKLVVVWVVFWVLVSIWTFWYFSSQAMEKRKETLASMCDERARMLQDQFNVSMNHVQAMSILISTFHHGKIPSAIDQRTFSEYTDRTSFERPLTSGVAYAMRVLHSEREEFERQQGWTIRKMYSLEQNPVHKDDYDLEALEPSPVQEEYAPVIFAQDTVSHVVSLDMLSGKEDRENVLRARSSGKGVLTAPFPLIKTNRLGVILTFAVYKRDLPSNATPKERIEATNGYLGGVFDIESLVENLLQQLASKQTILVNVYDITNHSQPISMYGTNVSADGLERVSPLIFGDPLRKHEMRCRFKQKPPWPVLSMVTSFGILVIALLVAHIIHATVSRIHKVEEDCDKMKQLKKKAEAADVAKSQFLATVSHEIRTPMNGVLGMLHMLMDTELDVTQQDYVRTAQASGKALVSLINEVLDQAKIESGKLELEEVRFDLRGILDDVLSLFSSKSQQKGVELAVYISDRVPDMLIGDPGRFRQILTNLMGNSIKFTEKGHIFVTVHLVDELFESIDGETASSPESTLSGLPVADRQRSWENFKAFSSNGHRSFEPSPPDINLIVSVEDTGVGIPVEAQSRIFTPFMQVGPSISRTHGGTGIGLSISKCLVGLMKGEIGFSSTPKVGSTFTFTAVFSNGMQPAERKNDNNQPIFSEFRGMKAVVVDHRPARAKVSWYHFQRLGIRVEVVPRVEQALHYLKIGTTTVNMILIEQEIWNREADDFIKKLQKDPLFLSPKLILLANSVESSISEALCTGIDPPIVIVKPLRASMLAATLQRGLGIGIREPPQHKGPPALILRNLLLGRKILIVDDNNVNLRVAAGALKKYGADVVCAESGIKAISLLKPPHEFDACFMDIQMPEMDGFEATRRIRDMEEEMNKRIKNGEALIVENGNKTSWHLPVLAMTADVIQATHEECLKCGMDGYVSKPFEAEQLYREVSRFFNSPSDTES

[6] = Antitumor activity against human MCF cells after 72 hrs by Calcein AM assay; type: functional, cell-based; procedure, shortened: as §1
[7] = system: Amaranthus; assay: Cytokinin activity in Amaranthus cotyledons assessed as dark induction of betacyanin synthesis at 0.01 mmol/L relative to 6-Benzylaminopurine; type: functional
Procedure, shortened: (§4)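 Dark induction of betacyanin in excised Amaranthus cotyledons. DMSO stock brought to 10^-3 M in water, diluted into assay medium (DMSO ≤0.2%). Tested over 10^-4 to 10^-8 M, five replicates per concentration, assay repeated at least three times. Response at the optimal concentration expressed relative to BAP at its optimum (set to 100).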

[8] = system: B16; assay: Antitumor activity against mouse B16 cells after 72 hrs by Calcein AM assay; type: functional, cell-based; conditions: B16, 72 h; procedure, shortened: as §1
[9] = system: HOS; assay: Antitumor activity against human HOS cells after 72 hrs by Calcein AM assay; type: functional, cell-based; procedure, shortened: as §1
[10] = system: HL-60; assay: Antitumor activity against human HL60 cells after 72 hrs by Calcein AM assay; type: functional, cell-based; conditions: HL-60, 72 h; procedure, shortened: as §1
[11] = system: Triticum aestivum; assay: Cytokinin activity in wheat assessed as retention of chlorophyll in excised wheat leaves at 0.1 mmol/L relative to 6-Benzylaminopurine by senescence assay; type: functional
Procedure, shortened: (§5)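 Senescence assay measuring chlorophyll retention in excised wheat leaves. DMSO stocks brought to 10^-3 M with water, then diluted in assay medium to a final DMSO of at most 0.2%. Concentrations 10^-4 to 10^-8 M, quintuplicate, repeated at least three times. Response at the optimal concentration normalised to BAP optimum = 100.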

[12] = Cytotoxicity against mouse NIH 3T3 cells after 72 hrs by Calcein AM assay; type: cell-based; conditions: NIH3T3, 72 h; procedure, shortened: as §1
[13] = system: Amaranthus; assay: Cytokinin activity in Amaranthus cotyledons assessed as dark induction of betacyanin synthesis at 0.1 mmol/L relative to 6-Benzylaminopurine; type: functional; procedure, shortened: as §4
[14] = system: Triticum aestivum; assay: Cytokinin activity in wheat assessed as retention of chlorophyll in excised wheat leaves at 0.01 mmol/L relative to 6-Benzylaminopurine by senescence assay; type: functional; procedure, shortened: as §5
[15] = system: Nicotiana tabacum; assay: Cytokinin activity in tobacco assessed as stimulation of callus growth at 0.01 mmol/L relative to 6-Benzylaminopurine; type: functional; procedure, shortened: as §3
[16] = system: G-361; assay: Antitumor activity against human G361 cells after 72 hrs by Calcein AM assay; type: functional, cell-based; conditions: G-361, 72 h; procedure, shortened: as §1

Histidine kinase 4 (Arabidopsis thaliana), sequence (Q9C5U0 whole entry): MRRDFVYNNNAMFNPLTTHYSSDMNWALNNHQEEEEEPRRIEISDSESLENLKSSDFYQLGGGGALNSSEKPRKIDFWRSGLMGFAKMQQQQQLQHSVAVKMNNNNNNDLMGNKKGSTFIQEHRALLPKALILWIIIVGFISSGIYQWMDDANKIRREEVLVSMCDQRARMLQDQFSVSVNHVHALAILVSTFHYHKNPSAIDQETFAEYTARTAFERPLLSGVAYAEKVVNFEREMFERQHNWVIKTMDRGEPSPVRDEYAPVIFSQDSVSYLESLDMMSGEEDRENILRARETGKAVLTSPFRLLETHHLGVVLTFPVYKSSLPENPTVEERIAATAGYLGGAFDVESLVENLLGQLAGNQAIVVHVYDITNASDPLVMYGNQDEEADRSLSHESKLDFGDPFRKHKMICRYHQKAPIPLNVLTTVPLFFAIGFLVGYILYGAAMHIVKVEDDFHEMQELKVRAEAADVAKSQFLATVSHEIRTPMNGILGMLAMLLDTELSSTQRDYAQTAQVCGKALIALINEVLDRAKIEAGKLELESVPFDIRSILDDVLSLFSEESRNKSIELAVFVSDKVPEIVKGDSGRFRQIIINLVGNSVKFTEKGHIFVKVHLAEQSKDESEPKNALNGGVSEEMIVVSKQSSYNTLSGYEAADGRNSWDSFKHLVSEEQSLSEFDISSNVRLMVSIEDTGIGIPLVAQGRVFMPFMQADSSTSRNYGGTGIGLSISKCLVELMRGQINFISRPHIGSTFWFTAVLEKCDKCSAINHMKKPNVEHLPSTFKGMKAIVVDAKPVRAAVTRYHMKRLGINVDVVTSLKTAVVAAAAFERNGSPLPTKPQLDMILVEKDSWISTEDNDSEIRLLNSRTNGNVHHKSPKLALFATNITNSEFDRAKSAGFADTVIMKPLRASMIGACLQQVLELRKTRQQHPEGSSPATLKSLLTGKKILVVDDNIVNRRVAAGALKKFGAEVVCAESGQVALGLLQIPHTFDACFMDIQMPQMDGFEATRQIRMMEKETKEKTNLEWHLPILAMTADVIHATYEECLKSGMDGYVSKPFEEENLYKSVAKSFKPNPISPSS

Structure (SMILES)	IC50 [1] [µM]	Activity [2] [%]	IC50 [3] [µM]	Activity [5] [%]	IC50 [6] [µM]	IC50 [8] [µM]	IC50 [9] [µM]	IC50 [10] [µM]	IC50 [16] [µM]	Activity [4] [%]	Activity [7] [%]	Activity [11] [%]	IC50 [12] [µM]	Activity [13] [%]	Activity [14] [%]	Activity [15] [%]
OC[C@H]1O[C@@H](n2cnc3c(NCc4ccccc4Cl)ncnc32)[C@H](O)[C@@H]1O	14.5	0.04	64	0.02	> 167	> 167	> 167	1.6		93	113	119	> 167			
OC[C@H]1O[C@@H](n2cnc3c(NCc4ccccc4Br)ncnc32)[C@H](O)[C@@H]1O	12.3		10		> 167	> 167	> 167	6.6	> 167				> 167	147	86	100
Cc1cccc(CNc2ncnc3c2ncn3[C@@H]2O[C@H](CO)[C@@H](O)[C@H]2O)c1	19.1		> 167		> 167	> 167	> 167	6.4	> 167	90	96	143	> 167			
COc1ccc(CNc2ncnc3c2ncn3[C@@H]2O[C@H](CO)[C@@H](O)[C@H]2O)cc1	> 167	0.22	156	2.45	> 167	19.5	> 167	> 167	115	2		65.5		17		
OC[C@H]1O[C@@H](n2cnc3c(NCc4ccc(F)cc4Cl)ncnc32)[C@H](O)[C@@H]1O	20.9		15.6		> 167	> 167	> 167	9	> 167			165	> 167	115		98
OC[C@H]1O[C@@H](n2cnc3c(NCc4ccc(F)c(F)c4F)ncnc32)[C@H](O)[C@@H]1O	58.2		> 167		> 167	> 167	> 167	13	> 167			144		95		94
OC[C@H]1O[C@@H](n2cnc3c(NCc4ccc(Cl)cc4Cl)ncnc32)[C@H](O)[C@@H]1O	86.7		106		127	> 167	> 167	96.3	128					3	5	70

Compounds with a lower IC50 [1], results first:

IC50 [1] [µM]	Activity [2] [%]	IC50 [3] [µM]	Activity [5] [%]	IC50 [6] [µM]	IC50 [8] [µM]	IC50 [9] [µM]	IC50 [10] [µM]	IC50 [16] [µM]	Structure (SMILES)	Activity [4] [%]	Activity [7] [%]	Activity [11] [%]	IC50 [12] [µM]	Activity [13] [%]	Activity [14] [%]	Activity [15] [%]
1.6	0.15	27.7	2.63	26.9		> 167	0.75	> 167	OC[C@H]1O[C@@H](n2cnc3c(NCc4cccc(Cl)c4)ncnc32)[C@H](O)[C@@H]1O		139	72	> 167			96
1.4	0.35	5.5	2.53	5.4	> 167	> 167	0.94	> 167	OC[C@H]1O[C@@H](n2cnc3c(NCc4ccccc4)ncnc32)[C@H](O)[C@@H]1O [N6-BENZYLADENOSINE]				39			
3.2	0.12	8.9	0.04	> 167	> 167	> 167	2.3	> 167	COc1ccccc1CNc1ncnc2c1ncn2[C@@H]1O[C@H](CO)[C@@H](O)[C@H]1O		86	198	140			108
10.2	0.23	218	0.81	> 167	> 167	> 167	1.7	> 167	OC[C@H]1O[C@@H](n2cnc3c(NCc4ccc(Cl)cc4)ncnc32)[C@H](O)[C@@H]1O	46	35	104	> 167			
1.25	0.39	2.7	7.67	21		13.2	1.2	> 167	OC[C@H]1O[C@@H](n2cnc3c(NCc4ccc(F)cc4)ncnc32)[C@H](O)[C@@H]1O	100	71	148	44.3			
4	0.36	7.6	0.99	15.3		> 167	0.92	> 167	OC[C@H]1O[C@@H](n2cnc3c(NCc4cccc(F)c4)ncnc32)[C@H](O)[C@@H]1O		92	220	84			91
5		19.7		> 167	> 167	> 167	8	> 167	OC[C@H]1O[C@@H](n2cnc3c(NCc4cccc(Br)c4)ncnc32)[C@H](O)[C@@H]1O			89	> 167	151		82
7.6	0.14	> 167	1.12	> 167	> 167	> 167	4.9		COc1cccc(CNc2ncnc3c2ncn3[C@@H]2O[C@H](CO)[C@@H](O)[C@H]2O)c1	92		209	> 167	98		
4.6	0.12	33.2	2.91	> 167	> 167	> 167	3.2		OC[C@H]1O[C@@H](n2cnc3c(NCc4ccccc4F)ncnc32)[C@H](O)[C@@H]1O	100	96	118	> 167			
